From ChEMBL document CHEMBL1140925, “Nuclear factor-kappaB mediated inhibition of cytokine production by imidazoline scaffolds” (J Med Chem, 2009)
Calls of active or inactive are those of the source. No cut-off for these calls is given here.

What was measured:
Blood [1] = assay: Antiinflammatory activity in human whole blood assessed as inhibition of IL-1-beta-induced TNFalpha production preincubated 2 hrs before addition of IL1-beta measured after 18 hrs by ELISA; type: functional, tissue-based
In short: (§1)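 Human blood from donors with white count in the normal range, diluted 1:10 in RPMI-1640 with 10% FBS, penicillin and streptomycin. Aliquots were preincubated with vehicle (0.1% DMSO final) or compound at 10, 3, 1, 0.3 or 0.1 µM final for 2 h at 37 °C, 5% CO2. IL-1β (200 U/mL) was then added for 18 h, and plasma was collected and frozen. Cytokine was measured by ELISA.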

Blood [2] = assay: Antiinflammatory activity in human whole blood assessed as inhibition of IL-1-beta-induced IL6 production preincubated 2 hrs before addition of IL1-beta measured after 18 hrs by ELISA; type: functional, tissue-based; in short: as §1
HeLa [3] = assay: Induction of NF-kappaB-mediated transcription expressed in human HeLa cells at 20 uM by luciferase reporter gene assay; type: cell-based
In short: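 Stably integrated NF-κB-luc HeLa cells, hygromycin-selected, were exposed to 20 µM imidazoline without TNF-α activation. Firefly luciferase was read after 8 h, and signal was normalized to the TNF-α activation control.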

[4] = (§2) Inhibition of TNF-alpha-induced NF-kappaB-mediated transcription expressed in human HeLa cells preincubated for 30 mins before addition of TNFalpha measured after 8 hrs by luciferase reporter gene assay; type: cell-based
In short: (§3)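 HeLa/NF-κB-luc cells (5.0 × 10⁵ cells/mL) were grown 24 h, then switched to serum-free DMEM. They were pretreated 30 min at 37 °C with 0.05–20 µM imidazoline (1% DMSO vehicle), then stimulated with 25 ng/mL TNF-α for 8 h. Steady-Glo luminescence was normalized to TNF-α activation, and EC50 was taken from a variable-slope sigmoidal fit. Values are the mean of two independent experiments.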

HeLa [5] = assay: as §2; type: cell-based; in short: as §3
HeLa [6] = assay: Inhibition of TNF-alpha-induced NF-kappaB-mediated transcription expressed in human HeLa cells co-transfected with renilla luciferase-TK gene preincubated for 30 mins before TNFalpha challenge measured after 8 hrs by dual-glo luciferase reporter gene assay; type: cell-based
In short: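 HeLa cells were transiently cotransfected (lipofectamine 2000, 5–6 h) with 6×κB pNF-κB-luc and the pRL-TK Renilla control, then grown 24 h. They were pretreated 30 min with 0.312–20 µM (1% DMSO vehicle), then stimulated with 25 ng/mL TNF-α for 8 h at 37 °C. Dual-Glo firefly signal was normalized to Renilla luminescence.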

In the case of `NC(=O)[C@]1(c2ccccc2)N=C(c2ccccc2)N(Cc2ccccc2)[C@@H]1c1ccccc1` (racemic), the logIC50 (Blood [1]) is reported as 1.668, the IC50 (Blood [1]; Homo sapiens, Blood) is reported as greater than 20 µM and the Activity (Blood [2]) is reported as “Dose-dependent effect”. For the same compound, the logIC50 (Blood [2]) was 1.08, the IC50 (Blood [2]; Homo sapiens, Blood) was 11.9 µM and the Activity (HeLa [3]) was “inactive”. The EC50 [4] was 26.2 µM, the Activity (HeLa [5]) was “Dose-dependent effect” and the logEC50 (HeLa [5]) was 1.55.

For `COC(=O)[C@]1(c2ccccc2)N=C(c2ccccc2)N(Cc2ccccc2)[C@@H]1c1ccccc1` (racemic), the Activity (Blood [1]) was “Dose-dependent effect”, the logIC50 (Blood [1]) was 0.4761 and the IC50 (Blood [1]; Homo sapiens, Blood) was 2.79 µM. For the same compound, the Activity (Blood [2]) was “Dose-dependent effect”, the logIC50 (Blood [2]) was 0.446 and the Activity (HeLa [3]) was “inactive”. The EC50 [4] was 7.47 µM, the Activity (HeLa [5]) was “Dose-dependent effect” and the logEC50 (HeLa [5]) was 0.87.

With `CCOC(=O)[C@]1(c2ccccc2)N=C(c2ccccc2)N(Cc2ccccc2)[C@@H]1c1ccccc1` (racemic) the Activity (Blood [1]) was “Dose-dependent effect”, the Activity (Blood [2]) was “Dose-dependent effect” and the Activity (HeLa [3]) was “inactive”. The logEC50 (HeLa [6]) was 0.67, the Activity (HeLa [5]) was “Dose-dependent effect” and the logEC50 (HeLa [5]) was 0.4.

With `CCOC(=O)[C@]1(c2ccccc2)N=C(c2ccccc2)N(Cc2ccccc2)[C@@H]1c1ccccc1` [listing 1 of 2 here] the Activity (Blood [1]) was “Dose-dependent effect”, the Activity (Blood [2]) was “Dose-dependent effect” and the Activity (HeLa [3]) was “inactive”. The Activity (HeLa [5]) was “Dose-dependent effect” and the logEC50 (HeLa [5]) was 0.209.

`CCOC(=O)[C@]1(c2ccccc2)N=C(c2ccccc2)N(Cc2ccccc2)[C@@H]1c1ccccc1` [listing 2 of 2 here] gave an IC50 (Blood [1]) of 0.6 µM, an IC50 (Blood [2]) of 0.2 µM and an EC50 [4] of 1.6 µM.

In the case of `c1ccc(Cn2c(-c3ccccc3)nc(-c3ccccc3)c2-c2ccccc2)cc1`, the Activity (Blood [1]) is reported as “Dose-dependent effect”, the Activity (Blood [2]) is reported as “Dose-dependent effect” and the Activity (HeLa [3]) is reported as “inactive”. The EC50 [4] was 27.7 µM, the Activity (HeLa [5]) was “Dose-dependent effect” and the logEC50 (HeLa [5]) was 1.44.

For `c1ccc(CN2C(c3ccccc3)=N[C@H](c3ccccc3)[C@H]2c2ccccc2)cc1` (racemic), the Activity (Blood [1]) was “Dose-dependent effect”, the logIC50 (Blood [1]) was 0.39 and the Activity (Blood [2]) was “Dose-dependent effect”. For the same compound, the IC50 (Blood [2]; Homo sapiens, Blood) was 2.47 µM, the Activity (HeLa [3]) was “inactive” and the EC50 [4] was 4.59 µM. For the same compound, the Activity (HeLa [5]) was “Dose-dependent effect” and the logEC50 (HeLa [5]) was 0.66.

In the case of `O=C(O)[C@]1(c2ccccc2)N=C(c2ccccc2)N(Cc2ccccc2)[C@@H]1c1ccccc1` (racemic; 1) [listing 1 of 2 here], the Activity (Blood [1]) is reported as “Dose-dependent effect”, the Activity (Blood [2]) is reported as “Dose-dependent effect” and the Activity (HeLa [3]) is reported as “inactive”. For the same compound, the Activity (HeLa [5]) was “Dose-dependent effect”.

In the case of `O=C(O)[C@]1(c2ccccc2)N=C(c2ccccc2)N(Cc2ccccc2)[C@@H]1c1ccccc1` (racemic; 1) [listing 2 of 2 here], the IC50 (Blood [1]; Homo sapiens, Blood) is reported as greater than 20 µM, the IC50 (Blood [2]; Homo sapiens, Blood) is reported as greater than 20 µM and the EC50 [4] is reported as 0.95 µM.

In the case of `O=C(O)[C@]1(c2ccccc2)N=C(c2ccccc2)N(Cc2ccccc2)[C@@H]1c1ccccc1` (racemic; 2), the Activity (HeLa [3]) is reported as “inactive” and the Activity (HeLa [5]) is reported as “inactive”.

In the case of `OC[C@]1(c2ccccc2)N=C(c2ccccc2)N(Cc2ccccc2)[C@@H]1c1ccccc1` (racemic), the logIC50 (Blood [1]) is reported as 1.29, the Activity (Blood [2]) is reported as “Dose-dependent effect” and the IC50 (Blood [2]; Homo sapiens, Blood) is reported as greater than 20 µM. The Activity (HeLa [3]) was “inactive”, the EC50 [4] was greater than 20 µM and the Activity (HeLa [5]) was “Dose-dependent effect”.

In the case of `O=C(OCc1ccccc1)[C@]1(c2ccccc2)N=C(c2ccccc2)N(Cc2ccccc2)[C@@H]1c1ccccc1` (racemic), the Activity (Blood [1]) is reported as “Dose-dependent effect”, the logIC50 (Blood [1]) is reported as 0.51 and the IC50 (Blood [1]; Homo sapiens, Blood) is reported as 3.2 µM. The Activity (Blood [2]) was “Dose-dependent effect”, the logIC50 (Blood [2]) was 0.77 and the Activity (HeLa [3]) was “inactive”. For the same compound, the EC50 [4] was 3.5 µM, the Activity (HeLa [5]) was “Dose-dependent effect” and the logEC50 (HeLa [5]) was 0.54.

In the case of `c1ccc(CN2C(c3ccccc3)=N[C@@H](c3ccccc3)[C@H]2c2ccccc2)cc1` (racemic), the Activity (Blood [1]) is reported as “Dose-dependent effect”, the logIC50 (Blood [1]) is reported as 0.38 and the Activity (Blood [2]) is reported as “Dose-dependent effect”. For the same compound, the IC50 (Blood [2]; Homo sapiens, Blood) was 2.4 µM, the Activity (HeLa [3]) was “inactive” and the EC50 [4] was 11 µM. For the same compound, the Activity (HeLa [5]) was “Dose-dependent effect” and the logEC50 (HeLa [5]) was 1.04.

With `CCOC(=O)[C@@]1(c2ccccc2)N=C(c2ccccc2)N(Cc2ccccc2)[C@H]1c1ccccc1` the Activity (Blood [1]) was “Dose-dependent effect”, the IC50 (Blood [1]; Homo sapiens, Blood) was 0.7 µM and the Activity (Blood [2]) was “Dose-dependent effect”. The IC50 (Blood [2]; Homo sapiens, Blood) was 0.583 µM, the Activity (HeLa [3]) was “inactive” and the EC50 [4] was 2.9 µM. The Activity (HeLa [5]) was “Dose-dependent effect” and the logEC50 (HeLa [5]) was 0.469.
